# Results reported in ChEMBL document CHEMBL1127301, “Carbonyl-containing bisphosphonate esters as novel antiinflammatory and antiarthritic agents” (1994).
# Values joined by “and” are separate entries in the source; they are usually repeats but may differ in a detail not shown here. Equal values may be shown once.
# Legend:
# Type in all cases: functional
# Mus musculus [1] = test: Decreased wet tissue weight of DTH-GRA from mice was determined after (sc) administration of a dose of 100 mg/kg after 9 days; conditions: for inhibition in vivo at 100 mg/kg: Mus musculus, sc, 216 h
# Method in brief: (§1)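 Groups of 10 female CF-1 mice (25 g) were sensitized sc over the inguinal node with mBSA/Freund's incomplete adjuvant/dextran. Three weeks later, two 6 mm hydroxyapatite discs soaked in mBSA (30 mg/mL) were implanted sc in the dorsum. Drug was given sc in the scruff. After 9 days, granulomas were excised and wet/dry weights compared with vehicle controls as percent inhibition.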
# Mus musculus [2] = test: Decreased dry tissue weight of DTH-GRA from mice was determined after (sc) administration of a dose of 10 mg/kg after 9 days; method in brief: as §1
# Mus musculus [3] = test: Decreased wet tissue weight of DTH-GRA from mice was determined after (sc) administration of a dose of 10 mg/kg after 9 days; method in brief: as §1
# Mus musculus [4] = test: Compound was tested for the suppression of Antigen-Induced Arthritis in mice after 28 days, which were dosed 10 mg/kg subcutaneously; conditions: sc, 672 h, route subcutaneous
# Method in brief: (§2)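 mBSA-sensitized mice were boosted after 7 days and, 14 days later, challenged intraarticularly with 200 μg mBSA in saline in the left rear stifle. Drug in sterile saline was given sc in the scruff from day 0 on a 5-of-7-day regimen to day 28. H&E sagittal joint sections were graded 1–5 for inflammation, pannus, and cartilage/bone erosion; results are percent inhibition.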
# Mus musculus [5] = test: Compound was tested for the suppression of Antigen-Induced Arthritis in mice after 28days, at a dose of 10 mg/kg administered subcutaneously; conditions: sc, 672 h, route subcutaneous; method in brief: as §2
# Mus musculus [6] = test: Compound was tested for the suppression of Antigen-Induced Arthritis in mice after 28days, which were dosed 100 mg/kg subcutaneously;; conditions: sc, 672 h, route subcutaneous; method in brief: as §2
# Mus musculus [7] = test: Compound was tested for the suppression of Antigen-Induced Arthritis in mice after 28days, at a dose of 100 mg/kg administered subcutaneously; p<0.001; conditions: sc, 672 h, route subcutaneous; method in brief: as §2
# Mus musculus [8] = test: Compound was tested for the suppression of Antigen-Induced Arthritis in mice after 28days, which were dosed 100 mg/kg subcutaneously; conditions: sc, 672 h, route subcutaneous; method in brief: as §2
# Mus musculus [9] = test: Compound was tested for the suppression of Antigen-Induced Arthritis in mice after 28 days, at a dose of 50 mg/kg administered subcutaneously; conditions: sc, 672 h, route subcutaneous; method in brief: as §2
# Mus musculus [10] = test: Compound was tested for the suppression of Antigen-Induced Arthritis in mice after 28 days, at a dose of 25 mg/kg administered subcutaneously; conditions: sc, 672 h, route subcutaneous; method in brief: as §2
# Mus musculus [11] = test: Decreased dry tissue weight of DTH-GRA from mice was determined after (sc) administration of a dose of 100 mg/kg after 9 days; conditions: 216 h; method in brief: as §1
# Mus musculus [12] = test: Decreased dry tissue weight of DTH-GRA from mice was determined after (sc) administration of a dose of 100 mg/kg
# Method in brief: (§3)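 Groups of 10 female CF-1 mice (25 g) sensitized sc over the inguinal lymph node with mBSA emulsion (saline, Freund's incomplete adjuvant, dextran). Three weeks later, two hydroxyapatite discs (6 mm) soaked in mBSA (30 mg/mL saline) implanted sc bilaterally in the dorsum. Compound given sc in scruff of neck in saline vehicle. Granulomas excised after 9 days; wet and dry weights expressed as percent inhibition versus vehicle-dosed controls.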
# Mus musculus [13] = test: Decreased dry tissue weight of DTH-GRA from mice was determined after (sc) administration of a dose of 200 mg/kg; method in brief: as §3
# Mus musculus [14] = test: Decreased dry tissue weight of DTH-GRA from mice was determined after (sc) administration of a dose of 25 mg/kg; method in brief: as §3
# Mus musculus [15] = test: Decreased dry tissue weight of DTH-GRA from mice was determined after (sc) administration of a dose of 50 mg/kg; method in brief: as §3
# Mus musculus [16] = test: Decreased wet tissue weight of DTH-GRA from mice was determined after (sc) administration of a dose of 100 mg/kg; method in brief: as §3
# Mus musculus [17] = test: Decreased wet tissue weight of DTH-GRA from mice was determined after (sc) administration of a dose of 200 mg/kg; method in brief: as §3
# Mus musculus [18] = test: Decreased wet tissue weight of DTH-GRA from mice was determined after (sc) administration of a dose of 25 mg/kg; method in brief: as §3
# Mus musculus [19] = test: Decreased wet tissue weight of DTH-GRA from mice was determined after (sc) administration of a dose of 50 mg/kg; method in brief: as §3
# Mus musculus [20] = test: Compound was tested for the suppression of Antigen-Induced Arthritis in mice after 28days, at a dose of 100 mg/kg administered subcutaneously; conditions: sc, 672 h, route subcutaneous; method in brief: as §2
compound,measurement,setting,value
CCOP(=O)(OCC)C(CC1Sc2ccccc2C1=O)P(=O)(OCC)OCC (centres undefined),inhibition in vivo at 100 mg/kg,Mus musculus [1],27%
CCOP(=O)(OCC)C(C[C@@H]1C(=O)c2ccccc2O[C@H]1c1ccccc1)P(=O)(OCC)OCC,inhibition in vivo at 100 mg/kg,Mus musculus [1],67%
CCOP(=O)(OCC)C(CC(=O)C(=O)c1ccccc1)P(=O)(OCC)OCC,Inhibition,Mus musculus [2],45% and 54% and 49% and 38% and 27%
same,Inhibition,Mus musculus [3],56% and 49% and 43% and 28%
same,inhibition in vivo at 100 mg/kg,Mus musculus [1],49%
same,inhibition in vivo at 10 mg/kg,Mus musculus [4],12%
CCOP(=O)(OCC)C(CC(C(=O)c1ccc(OC)cc1)c1ccccn1)P(=O)(OCC)OCC (centres undefined),inhibition in vivo at 100 mg/kg,Mus musculus [1],34%
CCOP(=O)(OCC)C(CC(C#N)c1ccccn1)P(=O)(OCC)OCC (centres undefined),inhibition in vivo at 10 mg/kg,Mus musculus [5],2%
CCOP(=O)(OCC)C(CC1CCCC(C)C1=O)P(=O)(OCC)OCC (centres undefined),inhibition in vivo at 100 mg/kg,Mus musculus [6],46%
same,inhibition in vivo at 100 mg/kg,Mus musculus [1],25%
CCOP(=O)(OCC)C(CC(C(=O)OC)c1ccccc1)P(=O)(OCC)OCC (centres undefined),inhibition in vivo at 100 mg/kg,Mus musculus [7],38%
same,inhibition in vivo at 100 mg/kg,Mus musculus [1],8%
CCOP(=O)(OCC)C(CC(C(=O)Nc1ccccc1)C(=O)c1ccccc1)P(=O)(OCC)OCC (centres undefined),inhibition in vivo at 100 mg/kg,Mus musculus [1],3%
CCOP(=O)(OCC)C1(P(=O)(OCC)OCC)CC(C(=O)c2ccccc2)=NN1,inhibition in vivo at 100 mg/kg,Mus musculus [1],31%
CCOP(=O)(OCC)C(CC1COc2ccccc2C1=O)P(=O)(OCC)OCC (centres undefined),inhibition in vivo at 100 mg/kg,Mus musculus [1],67%
CCOP(=O)(OCC)C(CC1Cc2ccccc2C1=O)P(=O)(OCC)OCC (centres undefined),inhibition in vivo at 100 mg/kg,Mus musculus [1],0%
CCOP(=O)(OCC)C(CC(C#N)c1cccc2ccccc12)P(=O)(OCC)OCC (centres undefined),inhibition in vivo at 100 mg/kg,Mus musculus [1],0%
CCOP(=O)(OCC)C(CC1C(=O)c2ccccc2SC1C)P(=O)(OCC)OCC (centres undefined),inhibition in vivo at 100 mg/kg,Mus musculus [1],33%
CCOC(=O)C(CC(P(=O)(OCC)OCC)P(=O)(OCC)OCC)C(=O)c1ccccc1 (centres undefined),inhibition in vivo at 100 mg/kg,Mus musculus [1],77%
CCOP(=O)(OCC)C(CC(C(=O)c1ccccc1)c1ccccc1)P(=O)(OCC)OCC (centres undefined),inhibition in vivo at 100 mg/kg,Mus musculus [8],52%
same,Inhibition,Mus musculus [2],57% and 48% and 38%
same,Inhibition,Mus musculus [1]; 100 mg/kg,51% and 44% and 35%
same,inhibition in vivo at 100 mg/kg,Mus musculus [1],48%
same,inhibition in vivo at 50 mg/kg,Mus musculus [9],53%
same,inhibition in vivo at 25 mg/kg,Mus musculus [10],55%
CCOP(=O)(OCC)C(CC(C(=O)OC)c1ccccc1O)P(=O)(OCC)OCC (centres undefined),inhibition in vivo at 100 mg/kg,Mus musculus [1],5%
CCOP(=O)(OCC)C(C[C@H]1C(=O)c2ccccc2O[C@H]1c1ccccc1)P(=O)(OCC)OCC,inhibition in vivo at 100 mg/kg,Mus musculus [1],0%
CCOP(=O)(OCC)C(CC1C(=O)c2ccccc2OC1c1ccccc1)P(=O)(OCC)OCC (centres undefined),inhibition in vivo at 100 mg/kg,Mus musculus [8],21%
same,inhibition in vivo at 100 mg/kg,Mus musculus [1],46%
same,inhibition in vivo at 100 mg/kg,Mus musculus [11],47%
O=P(O)(O)C(Cl)(Cl)P(=O)(O)O [CLODRONIC ACID],inhibition in vivo at 100 mg/kg,Mus musculus [12],63%
same,inhibition in vivo at 200 mg/kg,Mus musculus [13],59%
same,inhibition in vivo at 25 mg/kg,Mus musculus [14],45%
same,inhibition in vivo at 50 mg/kg,Mus musculus [15],47%
same,inhibition in vivo at 100 mg/kg,Mus musculus [16],61%
same,inhibition in vivo at 100 mg/kg,Mus musculus [1],45%
same,inhibition in vivo at 200 mg/kg,Mus musculus [17],55%
same,inhibition in vivo at 25 mg/kg,Mus musculus [18],45%
same,inhibition in vivo at 50 mg/kg,Mus musculus [19],48%
same,inhibition in vivo at 100 mg/kg,Mus musculus [11],50%
CCOP(=O)(OCC)C(CC1CCCC(c2ccccc2)C1=O)P(=O)(OCC)OCC (centres undefined),inhibition in vivo at 100 mg/kg,Mus musculus [1],50%
CCOP(=O)(OCC)C(CC(C#N)c1cccs1)P(=O)(OCC)OCC (centres undefined),inhibition in vivo at 100 mg/kg,Mus musculus [1],40%
CCOP(=O)(OCC)C(CC1CSc2ccc(C)cc2C1=O)P(=O)(OCC)OCC (centres undefined),inhibition in vivo at 100 mg/kg,Mus musculus [20],21%
same,inhibition in vivo at 100 mg/kg,Mus musculus [1],28%
